Assay results reported in ChEMBL document CHEMBL1150054, “Studies on the synthesis of sesquiterpene lactones, 14. Syntheses of (-)-arbusclin D and (+)-4-EPI-arbusclin D: the stereochemical assignment of arbusclin D” (1992).
Calls of active or inactive are those of the source. The rule behind the calls is not given here.

How the values were obtained:
P388 [1] = assay: Growth inhibition of mouse P388 cells at 0.1 ug/mL after 48 hrs relative to control; type: functional; settings: P388, 48 h, read-out: GI
In short: (§1)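 P-388 murine lymphocytic leukemia cells incubated with compound 48 h at 37° under humidified 5% CO2; cells counted by Coulter counter. Inhibitory ratio (%) = (1 − (T − C0)/(C − C0)) × 100, where T is the count with compound, C the count without compound and C0 the count at culture start.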

P388 [2] = assay: Growth inhibition of mouse P388 cells at 0.01 ug/mL after 48 hrs relative to control; type: functional; settings: P388, 48 h, read-out: GI; in short: as §1
P388 [3] = assay: Growth inhibition of mouse P388 cells at 1 ug/mL after 48 hrs relative to control; type: functional; settings: P388, 48 h, read-out: GI; in short: as §1
Brassica juncea [4] = assay: Growth regulatory activity in Brassica juncea assessed as complete inhibition of root growth at 500 ppm after 10 days; type: functional, organism-based
Echinochloa frumentacea [5] = assay: Growth regulatory activity in Echinochloa frumentacea assessed as inhibition of stem growth at 500 ppm after 10 days; type: functional, organism-based
Echinochloa frumentacea [6] = assay: Growth regulatory activity in Echinochloa frumentacea assessed as complete inhibition of root growth at 500 ppm after 10 days; type: functional, organism-based
Echinochloa frumentacea [7] = assay: Growth regulatory activity in Echinochloa frumentacea assessed as complete inhibition of root growth at 250 ppm after 10 days; type: functional, organism-based
Cucumis sativus [8] = assay: Growth regulatory activity in Cucumis sativus assessed as complete inhibition of root growth at 100 ppm after 10 days; type: functional, organism-based
Echinochloa frumentacea [9] = assay: Growth regulatory activity in Echinochloa frumentacea assessed as complete inhibition of root growth at 1000 ppm after 10 days; type: functional, organism-based
Echinochloa frumentacea [10] = assay: Growth regulatory activity in Echinochloa frumentacea assessed as complete inhibition of stem growth at 1000 ppm after 10 days; type: functional, organism-based
Brassica juncea [11] = assay: Growth regulatory activity in Brassica juncea assessed as complete inhibition of stem growth at 1000 ppm after 10 days; type: functional, organism-based
Brassica juncea [12] = assay: Growth regulatory activity in Brassica juncea assessed as complete inhibition of root growth at 1000 ppm after 10 days; type: functional, organism-based
Brassica juncea [13] = assay: Growth regulatory activity in Brassica juncea assessed as inhibition of root growth at 250 ppm after 10 days; type: functional, organism-based
Cucumis sativus [14] = assay: Growth regulatory activity in Cucumis sativus assessed as complete inhibition of root growth at 1000 ppm after 10 days; type: functional, organism-based
Cucumis sativus [15] = assay: Growth regulatory activity in Cucumis sativus assessed as inhibition of stem growth at 250 ppm after 10 days; type: functional, organism-based
Cucumis sativus [16] = assay: Growth regulatory activity in Cucumis sativus assessed as complete inhibition of root growth at 500 ppm after 10 days; type: functional, organism-based
Brassica juncea [17] = assay: Growth regulatory activity in Brassica juncea assessed as inhibition of stem growth at 500 ppm after 10 days; type: functional, organism-based
Cucumis sativus [18] = assay: Growth regulatory activity in Cucumis sativus assessed as complete inhibition of stem growth at 500 ppm after 10 days; type: functional, organism-based
Brassica juncea [19] = assay: Growth regulatory activity in Brassica juncea assessed as inhibition of stem growth at 250 ppm after 10 days; type: functional, organism-based
Cucumis sativus [20] = assay: Growth regulatory activity in Cucumis sativus assessed as complete inhibition of stem growth at 1000 ppm after 10 days; type: functional, organism-based
Cucumis sativus [21] = assay: Growth regulatory activity in Cucumis sativus assessed as complete inhibition of root growth at 250 ppm after 10 days; type: functional, organism-based
P388 [22] = assay: Growth inhibition of mouse P388 cells at 10 ug/mL after 48 hrs relative to control; type: functional; settings: P388, 48 h, read-out: GI; in short: as §1
Cucumis sativus [23] = assay: Growth regulatory activity in Cucumis sativus assessed as inhibition of root growth at 100 ppm after 10 days; type: functional, organism-based
Cucumis sativus [24] = assay: Growth regulatory activity in Cucumis sativus assessed as inhibition of root growth at 500 ppm after 10 days; type: functional, organism-based
Cucumis sativus [25] = assay: Growth regulatory activity in Cucumis sativus assessed as inhibition of stem growth at 100 ppm after 10 days; type: functional, organism-based
Brassica juncea [26] = assay: Growth regulatory activity in Brassica juncea assessed as complete inhibition of root growth at 250 ppm after 10 days; type: functional, organism-based
Cucumis sativus [27] = assay: Growth regulatory activity in Cucumis sativus assessed as inhibition of root growth at 250 ppm after 10 days; type: functional, organism-based
Echinochloa frumentacea [28] = assay: Growth regulatory activity in Echinochloa frumentacea assessed as complete inhibition of stem growth at 500 ppm after 10 days; type: functional, organism-based
Brassica juncea [29] = assay: Growth regulatory activity in Brassica juncea assessed as complete inhibition of stem growth at 500 ppm after 10 days; type: functional, organism-based
Echinochloa frumentacea [30] = assay: Growth regulatory activity in Echinochloa frumentacea assessed as inhibition of root growth at 500 ppm after 10 days; type: functional, organism-based
Brassica juncea [31] = assay: Growth regulatory activity in Brassica juncea assessed as inhibition of root growth at 500 ppm after 10 days; type: functional, organism-based
Brassica juncea [32] = assay: Growth regulatory activity in Brassica juncea assessed as inhibition of root growth at 1000 ppm after 10 days; type: functional, organism-based
Echinochloa frumentacea [33] = assay: Growth regulatory activity in Echinochloa frumentacea assessed as inhibition of root growth at 1000 ppm after 10 days; type: functional, organism-based
Echinochloa frumentacea [34] = assay: Growth regulatory activity in Echinochloa frumentacea assessed as inhibition of stem growth at 1000 ppm after 10 days; type: functional, organism-based
Echinochloa frumentacea [35] = assay: Growth regulatory activity in Echinochloa frumentacea assessed as inhibition of stem growth at 250 ppm after 10 days; type: functional, organism-based
Cucumis sativus [36] = assay: Growth regulatory activity in Cucumis sativus assessed as complete inhibition of stem growth at 250 ppm after 10 days; type: functional, organism-based

Compound: COc1cccc2c1C(=O)c1c(O)c3c(c(O)c1C2=O)C[C@@](O)(C(=O)CO)C[C@@H]3O[C@H]1C[C@H](N)[C@H](O)[C@H](C)O1 [DOXORUBICIN]
- inhibition of growth at 0.1 µg/mL (P388 [1]): 99%
- inhibition of growth at 0.01 µg/mL (P388 [2]): 38%
- inhibition of growth at 1 µg/mL (P388 [3]): 105%

Compound: C[C@]12CCC[C@@](C)(O)[C@@H]1[C@H]1OC(=O)C(CCl)=C1CC2
- Activity (Brassica juncea [4]): Active
- inhibition of growth at 0.1 µg/mL (P388 [1]): 26%
- Activity (Echinochloa frumentacea [5]): Active
- Activity (Echinochloa frumentacea [6]): Active
- Activity (Echinochloa frumentacea [7]): Active
- Activity (Cucumis sativus [8]): Active
- Activity (Echinochloa frumentacea [9]): Active
- Activity (Echinochloa frumentacea [10]): Active
- Activity (Brassica juncea [11]): Active
- Activity (Brassica juncea [12]): Active
- Activity (Brassica juncea [13]): Active
- Activity (Cucumis sativus [14]): Active
- Activity (Cucumis sativus [15]): Active
- Activity (Cucumis sativus [16]): Active
- Activity (Brassica juncea [17]): Active
- Activity (Cucumis sativus [18]): Active
- Activity (Brassica juncea [19]): Active
- Activity (Cucumis sativus [20]): Active
- inhibition of growth at 1 µg/mL (P388 [3]): 65%
- Activity (Cucumis sativus [21]): Active
- inhibition of growth at 10 µg/mL (P388 [22]): 103%

Compound: C=C1C(=O)O[C@@H]2[C@@H]3[C@](C)(CCC[C@@]3(C)O)CC[C@@H]12 [ARBUSCULIN A]
- Activity (Brassica juncea [4]): Active
- inhibition of growth at 0.1 µg/mL (P388 [1]): 2%
- Activity (Cucumis sativus [23]): Active
- Activity (Echinochloa frumentacea [6]): Active
- Activity (Cucumis sativus [24]): Active
- Activity (Echinochloa frumentacea [9]): Active
- Activity (Cucumis sativus [25]): Active
- Activity (Brassica juncea [26]): Active
- Activity (Echinochloa frumentacea [10]): Active
- Activity (Brassica juncea [11]): Active
- Activity (Brassica juncea [12]): Active
- Activity (Cucumis sativus [14]): Active
- Activity (Cucumis sativus [15]): Active
- Activity (Cucumis sativus [16]): Active
- Activity (Cucumis sativus [18]): Active
- Activity (Brassica juncea [19]): Active
- Activity (Cucumis sativus [27]): Active
- Activity (Cucumis sativus [20]): Active
- inhibition of growth at 1 µg/mL (P388 [3]): 45%
- Activity (Echinochloa frumentacea [28]): Active
- inhibition of growth at 10 µg/mL (P388 [22]): 101%
- Activity (Brassica juncea [29]): Active

Compound: C[C@]12CCC[C@@](C)(O)[C@@H]1[C@H]1OC(=O)C(CBr)=C1CC2
- Activity (Echinochloa frumentacea [30]): Active
- inhibition of growth at 0.1 µg/mL (P388 [1]): 3%
- Activity (Cucumis sativus [24]): Active
- Activity (Brassica juncea [31]): Active
- Activity (Echinochloa frumentacea [9]): Active
- Activity (Echinochloa frumentacea [10]): Active
- Activity (Brassica juncea [11]): Active
- Activity (Brassica juncea [12]): Active
- Activity (Cucumis sativus [20]): Active
- inhibition of growth at 1 µg/mL (P388 [3]): 44%
- inhibition of growth at 10 µg/mL (P388 [22]): 102%

Compound: C[C@]12CCC[C@@](C)(O)[C@@H]1[C@H]1OC(=O)C(CO)=C1CC2
- Activity (Brassica juncea [32]): Active
- Activity (Echinochloa frumentacea [33]): Active
- Activity (Cucumis sativus [24]): Active
- Activity (Echinochloa frumentacea [34]): Active
- Activity (Cucumis sativus [14]): Active
- Activity (Cucumis sativus [27]): Active

Compound: CC(=O)OCC1=C2CC[C@@]3(C)CCC[C@@](C)(O)[C@@H]3[C@H]2OC1=O
- Activity (Echinochloa frumentacea [35]): Active
- Activity (Brassica juncea [11]): Active
- Activity (Brassica juncea [12]): Active

Compound: C[C@@H]1C(=O)O[C@H]2C1CC[C@@]1(C)CCC[C@@](C)(O)[C@H]21 (stereo not given in full)
- Activity (Brassica juncea [4]): Active
- Activity (Echinochloa frumentacea [5]): Active
- Activity (Echinochloa frumentacea [6]): Active
- Activity (Echinochloa frumentacea [9]): Active
- Activity (Echinochloa frumentacea [10]): Active
- Activity (Brassica juncea [11]): Active
- Activity (Brassica juncea [12]): Active
- Activity (Cucumis sativus [14]): Active
- Activity (Cucumis sativus [36]): Active
- Activity (Cucumis sativus [16]): Active
- Activity (Brassica juncea [17]): Active
- Activity (Cucumis sativus [18]): Active
- Activity (Cucumis sativus [20]): Active
- Activity (Cucumis sativus [21]): Active
